In paper PMC10620946 (Journal of medicinal chemistry, 2021):
Values belong to the compound of their own block, whether it stands above or below them.

Assays:
P-RNase L21-732 = experiment: STD-NMR binding; design: species or system porcine; settings: for STD-NMR signal (binding to P-RNase L): 10 μM P-RNase L21-732, 400 μM fragment; for STD-NMR binding to RNase L dimer: 2-5A in molar excess to RNase L; for STD-NMR binding with ATP/MgCl2: ATP/MgCl2 or mixture of 2-5A and ATP/MgCl2 in molar excess to RNase L; for STD-NMR binding to monomeric RNase L: absence of 2-5A
[1] = molecular target: T1, human RNase L (H-RNase L) (Homo sapiens, UniProt Q05823); experiment: FRET based enzyme assay of RNA substrate cleavage, H-RNase L; assay type: biochemical; settings: for IC50 against RNase L, in words: in vitro
T1 sequence (Q05823 1-741): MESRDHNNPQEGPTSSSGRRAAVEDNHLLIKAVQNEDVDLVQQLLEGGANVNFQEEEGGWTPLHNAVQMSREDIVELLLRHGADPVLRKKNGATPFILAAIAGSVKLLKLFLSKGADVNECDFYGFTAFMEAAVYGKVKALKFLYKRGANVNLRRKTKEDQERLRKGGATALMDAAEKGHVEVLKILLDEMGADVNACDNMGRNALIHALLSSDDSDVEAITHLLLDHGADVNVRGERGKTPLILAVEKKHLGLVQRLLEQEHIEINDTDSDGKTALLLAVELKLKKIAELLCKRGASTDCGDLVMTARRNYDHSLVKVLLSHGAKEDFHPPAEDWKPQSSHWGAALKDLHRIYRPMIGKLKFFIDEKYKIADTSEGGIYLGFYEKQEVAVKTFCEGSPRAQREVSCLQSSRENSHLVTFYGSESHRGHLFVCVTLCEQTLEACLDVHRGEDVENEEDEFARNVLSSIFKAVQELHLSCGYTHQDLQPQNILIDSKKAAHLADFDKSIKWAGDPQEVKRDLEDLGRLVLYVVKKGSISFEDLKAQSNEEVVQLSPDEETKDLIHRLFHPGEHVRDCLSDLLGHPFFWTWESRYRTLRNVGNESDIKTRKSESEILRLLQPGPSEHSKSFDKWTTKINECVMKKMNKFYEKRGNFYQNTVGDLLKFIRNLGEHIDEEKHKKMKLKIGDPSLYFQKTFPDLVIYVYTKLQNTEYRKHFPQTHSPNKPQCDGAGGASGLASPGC

[2] = molecular target: porcine RNase L (P-RNase L) (Sus scrofa, UniProt A5H025); experiment: FRET based enzyme assay of RNA substrate cleavage, P-RNase L; assay type: biochemical
RNase L [3] = settings: cited from earlier work
RNase L [4] = settings: cited from earlier work; remark: listed apart in the source
P-RNase L = experiment: RNase L oligomerization assay; assay type: biochemical, porcine; settings: 40 μM compound, 2-5A up to 2 μM
Summary of the method: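 Full-length porcine RNase L (0.8 μM) with 5 mM MgCl₂, preincubated ±test compound 15 min on ice. 2-5A then added for a further 15 min on ice. Cross-linked with DMS (120 mg/mL stock in 0.4 M triethanolamine-HCl, pH 8.5) 1 h at room temperature. Denatured in SDS/β-mercaptoethanol loading buffer at 95 °C for 5 min. Resolved by 4-12% gradient SDS-PAGE with Coomassie G-250 stain and imaged.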

H-RNase L = molecular target: T2, H-RNase L (Homo sapiens, UniProt Q05823); experiment: RNase L mediated rRNA cleavage in intact A549 cells; assay type: cell-based; settings: 3-100 μM inhibitor, 4 h, then 20 μM trimeric 2-5A 2 h
T2 sequence (Q05823 1-741): T1 sequence (Q05823 1-741)

STD-NMR signal (binding to P-RNase L) (P-RNase L21-732): positive
Compound: O=C(O)c1ccc(Cl)nc1Cl [AC39661]

Compound: CCCCOC(=O)c1ccc(O)cc1 [AC40357]
STD-NMR signal (binding to P-RNase L) (P-RNase L21-732): positive
inhibition of H-RNase L in vitro [1]: inhibited
IC50 against RNase L, in words [1]: low millimolar
inhibition of P-RNase L in vitro [2]: inhibited only H-RNase L

STD-NMR signal (binding to P-RNase L) (P-RNase L21-732): positive
Compound: Oc1ccc(Sc2ccc(O)cc2)cc1 [BTB10184]

STD-NMR signal (binding to P-RNase L) (P-RNase L21-732): positive
Compound: C[S+]([O-])c1sc(Cl)c2c1C(=O)CCC2 (centres unmarked) [KM05073]

STD-NMR signal (binding to P-RNase L) (P-RNase L21-732): positive
Compound: Cc1cc(C(=O)O)cc(Cl)n1 [RF03759]

Compound: O=C(O)c1cc(O)c(O)c(O)c1Oc1cc2c(=O)oc3c(O)c(O)cc4c(=O)oc(c1O)c2c34 [VAL, valoneic acid dilactone]
EC50 for RNase L in intact cells, in words (RNase L [3]): micromolar range
inhibition activity on RNase L in vitro, in words (RNase L [4]): nanomolar

Compound: O=c1c(O[C@@H]2O[C@H](CO)[C@H](O)[C@H](O)[C@H]2O)c(-c2ccc(O)c(O)c2)oc2cc(O)cc(O)c12 [hyperoside]
STD-NMR binding to RNase L dimer (P-RNase L21-732): positive STD signal
STD-NMR binding with ATP/MgCl2 (P-RNase L21-732): remained positive
STD-NMR binding to monomeric RNase L (P-RNase L21-732): directly interacts
suppression of 2-5A induced RNase L dimerization (cross-linking) (P-RNase L): did not suppress
inhibition of H-RNase L in vitro [1]: inhibited
effect of 2-5A concentration on potency against H-RNase L ([1]; 2-5A 1, 5 and 20 nM): does not seem to have an effect
IC50 against RNase L, in words [1]: single-digit micromolar
inhibition of P-RNase L in vitro [2]: inhibited
effect of 2-5A concentration on potency against P-RNase L ([2]; 2-5A 1, 5 and 20 nM): does not seem to have an effect
inhibitory activity against RNase L in intact cells (rRNA cleavage) (H-RNase L): did not show any inhibitory activity

inhibition of H-RNase L in vitro [1]: not active
inhibition of P-RNase L in vitro [2]: not active
Compound: O=c1c(O)c(-c2ccc(O)cc2O)oc2cc(O)cc(O)c12 [morin]

STD-NMR binding to RNase L dimer (P-RNase L21-732): positive STD signal
STD-NMR binding with ATP/MgCl2 (P-RNase L21-732): remained positive
STD-NMR binding to monomeric RNase L (P-RNase L21-732): directly interacts
inhibition of H-RNase L in vitro [1]: inhibited
inhibition of P-RNase L in vitro [2]: inhibited
Compound: O=c1c(O)c(-c2cc(O)c(O)c(O)c2)oc2cc(O)cc(O)c12 [myricetin]
inhibitory activity against RNase L in intact cells (rRNA cleavage) (H-RNase L): identical inhibitory activity to that of VAL

Compound: O=C(CCc1ccc(O)cc1)c1c(O)cc(O)cc1O [phloretin]
inhibition of H-RNase L in vitro [1]: inhibited

Compound: CCN(CC)CCNC(=O)c1c(C)[nH]c(/C=C2\C(=O)Nc3ccc(F)cc32)c1C [sunitinib]
IC50 against RNase L in vitro, in words (RNase L [4]): micromolar range

Compound: O=c1cc(-c2ccc(O)cc2)oc2c([C@@H]3O[C@H](CO)[C@@H](O)[C@H](O)[C@H]3O)c(O)cc(O)c12 [vitexin]
STD-NMR signal (binding to P-RNase L) (P-RNase L21-732): directly binds
inhibitory activity against RNase L in intact cells (rRNA cleavage) (H-RNase L): did not show any inhibitory activity
